Test results as given in ChEMBL document CHEMBL2177084, “Discovery of salermide-related sirtuin inhibitors: binding mode studies and antiproliferative effects in cancer cells including cancer stem cells” (J Med Chem, 2012).
Active and inactive are the calls of the source. The calls are words filed in the database; no cut-off is given here.

Key:
U-937 [1] = experiment: Induction of apoptosis in human U937 cells at 50 uM after 45 hrs by flow cytometry; assay type: functional, cell-based
Outline: (§1)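 Apoptosis was taken as the pre-G1 peak after propidium iodide staining in hypotonic citrate/Triton buffer (30 min, dark) and flow cytometry. Triplicate experiments.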

U-937 [2] = experiment: Induction of apoptosis in human U937 cells at 5 uM after 45 hrs by flow cytometry; assay type: functional, cell-based; outline: as §1
U-937 [3] = experiment: Cell cycle arrest in human U937 cells assessed as accumulation at G1 phase at 25 uM after 40 hrs by flow cytometry; assay type: functional, cell-based
U-937 [4] = experiment: Induction of apoptosis in human U937 cells after 45 hrs by flow cytometry; assay type: functional; parameters: concentration or dose not given beside the values; details: in the assay text read “after 40 hrs” for “after 45 hrs”; outline: as §1
[5] = biological target: T1, NAD-dependent protein deacetylase sirtuin-1 (Homo sapiens) (UniProt Q96EB6); experiment: (§2) Inhibition of human N-terminal GST-tagged SIRT1 expressed in Escherichia coli using Arg-His- Lys-Lys(Ac) as substrate after 1 hr by Fluor de Lys fluorescence based assay
T1 sequence (whole entry): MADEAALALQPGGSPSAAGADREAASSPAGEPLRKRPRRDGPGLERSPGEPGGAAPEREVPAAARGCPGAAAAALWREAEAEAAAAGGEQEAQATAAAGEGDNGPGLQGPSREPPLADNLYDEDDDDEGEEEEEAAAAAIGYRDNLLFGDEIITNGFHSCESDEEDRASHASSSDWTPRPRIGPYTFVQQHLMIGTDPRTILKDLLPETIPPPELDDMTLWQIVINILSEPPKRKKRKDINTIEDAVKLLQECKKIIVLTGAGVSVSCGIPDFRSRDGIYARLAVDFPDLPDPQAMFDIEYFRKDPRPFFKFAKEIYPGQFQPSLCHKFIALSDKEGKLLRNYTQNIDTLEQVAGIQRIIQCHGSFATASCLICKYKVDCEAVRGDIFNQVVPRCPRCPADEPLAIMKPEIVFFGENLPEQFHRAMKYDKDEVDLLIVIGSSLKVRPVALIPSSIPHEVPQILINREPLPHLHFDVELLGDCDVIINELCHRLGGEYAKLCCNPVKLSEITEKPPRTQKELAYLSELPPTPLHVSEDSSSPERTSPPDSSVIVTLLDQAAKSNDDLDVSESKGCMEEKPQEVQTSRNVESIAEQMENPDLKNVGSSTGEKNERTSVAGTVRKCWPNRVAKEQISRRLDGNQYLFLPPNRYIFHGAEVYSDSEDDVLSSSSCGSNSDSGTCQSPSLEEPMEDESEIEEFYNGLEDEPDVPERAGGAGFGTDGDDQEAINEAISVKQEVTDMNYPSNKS
Outline: (§3)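 Recombinant full-length human sirtuin expressed in E. coli was incubated 1 h at 37 °C with p53-derived AMC-conjugated acetyl-peptide (SIRT1: Arg-His-Lys-Lys(Ac); SIRT2: Gln-Pro-Lys-Lys(Ac); […]) and NAD+ ([…]). The reaction was stopped and developed with developer containing 2 mM nicotinamide, and fluorescence read at ex 360/em 460 nm. Compound fluorescence was subtracted using an enzyme-free counter assay. Triplicate.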

MOLT-4 [6] = experiment: Antiproliferative activity against human MOLT4 cells at 25 uM after 24 to 72 hrs by MTT assay; assay type: functional, cell-based
Outline: (§4)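 Cells exposed to compound for 24, 48 and 72 h; growth inhibition read by MTT and expressed as percentage antiproliferative activity.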

MOLT-4 [7] = experiment: Antiproliferative activity against human MOLT4 cells at 100 uM by MTT assay; assay type: functional, cell-based; details: TDE = time-dependent effect; outline: as §4
MOLT-4 [8] = experiment: Antiproliferative activity against human MOLT4 cells at 100 uM after 24 to 72 hrs by MTT assay; assay type: functional, cell-based; outline: as §4
U-937 [9] = experiment: Cell cycle arrest in human U937 cells assessed as accumulation at S phase at 25 uM after 40 hrs by flow cytometry; assay type: functional, cell-based
[10] = biological target: T2, NAD-dependent protein deacetylase sirtuin-1 (Homo sapiens, UniProt Q96EB6); experiment: as §2; outline: as §3
T2 sequence (Q96EB6 whole entry): T1 sequence (whole entry)

[11] = Cytotoxicity against human 30PT cells after 72 hrs by celltiter-glo luminescent assay; assay type: functional
Outline: (§5)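 Patient-derived CSC spheroids were dissociated, plated at 2000–3000 viable cells, and held 24 h at 37 °C in 5% CO2. They were then treated 72 h with eight 1:3 serial dilutions (0.023–50 μM), with 0.1% DMSO as control, in triplicate. Viability was read by CellTiter-Glo luminescence relative to DMSO, and CC50 was obtained by 4-parameter logistic fit (mean of three experiments).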

[12] = biological target: T3, NAD-dependent protein deacetylase sirtuin-2 (Homo sapiens, UniProt Q8IXJ6); experiment: Inhibition of human SIRT2 expressed in Escherichia coli using Gln-Pro-Lys-Lys(Ac) as substrate after 1 hr by Fluor de Lys fluorescence based assay; outline: as §3
T3 sequence (Q8IXJ6 whole entry): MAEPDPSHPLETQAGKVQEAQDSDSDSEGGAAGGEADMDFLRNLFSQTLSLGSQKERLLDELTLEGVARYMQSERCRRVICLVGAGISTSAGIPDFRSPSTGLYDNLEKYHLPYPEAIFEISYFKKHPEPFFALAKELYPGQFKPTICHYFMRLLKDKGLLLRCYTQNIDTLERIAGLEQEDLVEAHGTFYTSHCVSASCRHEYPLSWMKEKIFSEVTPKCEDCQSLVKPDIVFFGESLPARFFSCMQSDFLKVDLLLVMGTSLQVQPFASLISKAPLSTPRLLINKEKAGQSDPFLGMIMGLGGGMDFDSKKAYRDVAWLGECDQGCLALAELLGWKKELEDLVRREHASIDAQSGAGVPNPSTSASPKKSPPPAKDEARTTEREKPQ

[13] = Cytotoxicity against human CRC 1.1 cells after 72 hrs by celltiter-glo luminescent assay; assay type: functional; outline: as §5
[14] = Cytotoxicity against human 30P cells after 72 hrs by celltiter-glo luminescent assay; assay type: functional; outline: as §5
[15] = Cytotoxicity against human CRO cells after 72 hrs by celltiter-glo luminescent assay; assay type: functional; outline: as §5

Structure (SMILES) | Activity (U-937 [1]) | Activity (U-937 [2]) | Activity (U-937 [3]) | Activity (U-937 [4]) [%] | Activity (MOLT-4 [6]) | Activity (MOLT-4 [7]) | Activity (MOLT-4 [8]) | further results
CC(CS(=O)(=O)c1cccc(/N=C/c2c(O)ccc3ccccc23)c1)c1ccccc1 (stereo not given) | Active | inactive | – | – | – | – | – | –
CC(NC(=O)c1cccc(/N=C/c2c(O)ccc3ccccc23)c1)c1ccccc1 (stereo not given) | Active | inactive | Active | 47 | – | – | – | inhibition [5]: Active
CC(CSc1ccccc1/N=C/c1c(O)ccc2ccccc12)c1ccccc1 (stereo not given) | Active | inactive | – | – | Active | – | – | –
CC(C[S+]([O-])c1ccc(/N=C/c2c(O)ccc3ccccc23)cc1)c1ccccc1 (stereo not given) | Active | inactive | – | – | – | tde | Active | –
CC(NS(=O)(=O)c1cccc(/N=C/c2c(O)ccc3ccccc23)c1)c1ccccc1 (stereo not given) | Active | inactive | – | – | – | – | – | Activity (U-937 [9]): Active
CC(NC(=O)c1ccc(/N=C/c2c(O)ccc3ccccc23)cc1)c1ccccc1 (stereo not given) | Active | inactive | Active | 47 | Active | tde | Active | inhibition [5]: Active
CC(C(=O)Nc1ccc(/N=C/c2c(O)ccc3ccccc23)cc1)c1ccccc1 (stereo not given) | Active | inactive | Active | 70 | – | tde | Active | IC50 [10]: 40.9 µM
CC(C(=O)Nc1ccccc1/N=C/c1c(O)ccc2ccccc12)c1ccccc1 (stereo not given) | Active | inactive | – | – | – | – | – | Activity (U-937 [9]): Active
CC(CS(=O)(=O)c1ccccc1/N=C/c1c(O)ccc2ccccc12)c1ccccc1 (stereo not given) | Active | inactive | – | – | Active | – | – | CC50 [11]: 15.3 µM; IC50 [12]: 24.2 µM; CC50 [13]: 19.5 µM; CC50 [14]: 17.4 µM; CC50 [15]: 15.7 µM
CC(C[S+]([O-])c1cccc(/N=C/c2c(O)ccc3ccccc23)c1)c1ccccc1 (stereo not given) | Active | inactive | – | – | Active | – | Active | CC50 [13]: 23.4 µM; CC50 [14]: 35 µM; IC50 [10]: 40.3 µM
